Results reported in ChEMBL document CHEMBL1124451, “[(1H-imidazol-1-yl)methyl]- and [(3-pyridinyl)methyl]pyrroles as thromboxane synthetase inhibitors” (J Med Chem, 1989).

Assays:
[1] = target: T1, Thromboxane-A synthase (Homo sapiens) (UniProt P24557); assay: Relative potency of thromboxane A2 synthetase as reduced ADP-induced aggregation of human platelet rich plasma compared to dazoxiben; format: functional, cell-free
T1 sequence (whole entry): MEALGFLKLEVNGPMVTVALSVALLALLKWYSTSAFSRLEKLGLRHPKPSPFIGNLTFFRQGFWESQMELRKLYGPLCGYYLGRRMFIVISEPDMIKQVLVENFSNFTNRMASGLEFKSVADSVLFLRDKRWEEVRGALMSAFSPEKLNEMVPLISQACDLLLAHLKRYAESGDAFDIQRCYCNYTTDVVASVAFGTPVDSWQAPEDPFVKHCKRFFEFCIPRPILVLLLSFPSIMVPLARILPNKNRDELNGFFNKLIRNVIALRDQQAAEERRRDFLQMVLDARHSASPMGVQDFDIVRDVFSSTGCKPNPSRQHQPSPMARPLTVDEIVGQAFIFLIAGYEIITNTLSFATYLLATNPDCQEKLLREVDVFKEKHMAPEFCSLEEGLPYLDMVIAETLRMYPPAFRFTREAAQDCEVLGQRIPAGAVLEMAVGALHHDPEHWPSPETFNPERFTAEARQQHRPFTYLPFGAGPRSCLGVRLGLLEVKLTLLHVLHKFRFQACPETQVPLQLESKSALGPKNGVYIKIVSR

Homo sapiens [2] = organism: Homo sapiens; assay: Relative potency to inhibit ADP-induced aggregation of human platelet rich plasma compared to that of dazoxiben, in vitro using pig aortal microsomes.; format: functional; conditions: Aorta
Homo sapiens [3] = organism: Homo sapiens; assay: In vitro inhibition of ADP-induced aggregation of human platelet rich plasma in the presence of pig aortal microsomes.; format: functional; conditions: Aorta
How it was run: (§1)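 Human citrated blood (0.38% citrate final), PRP by centrifugation at 200g, room temperature. Drug added to 1.0 mL PRP, 2 min at 37 °C with stirring (500 rpm), then pig aortal microsomes 3 min; microsome amount set by the dazoxiben standard. Aggregation induced by 5 μM ADP (final), read turbidimetrically.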

Mus musculus [4] = assay: Activity at 10 mg/kg […] against mortality in a pulmonary thromboembolism model in mice (10 animals) at -5h following oral administration; format: functional
How it was run: (§2)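 Male Swiss-Webster mice (22-26 g), 10 per group (one group of 9); test material given po in 0.2 mL CMC at -1, -3, -5 or -18 h before challenge. At hour 0, collagen extract plus epinephrine hydrochloride given iv via tail vein in 0.9% saline. The collagen amount was titrated per lot to 90-100% mortality in vehicle controls. Readout: % surviving at 24 h.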

Mus musculus [5] = assay: Activity at 10 mg/kg […] against mortality in a pulmonary thromboembolism model in mice (10 animals) at -1h following oral administration; format: functional; how it was run: as §2
Mus musculus [6] = assay: Activity at 10 mg/kg […] against mortality in a pulmonary thromboembolism model in mice (10 animals) at -7h following oral administration; format: functional
Mus musculus [7] = assay: Activity at 10 mg/kg […] against mortality in a pulmonary thromboembolism model in mice (10 animals) at -18h following oral administration; format: functional; how it was run: as §2
Mus musculus [8] = assay: Activity at 10 mg/kg […] against mortality in a pulmonary thromboembolism model in mice (9 animals) at -3h following oral administration; format: functional; how it was run: as §2
Mus musculus [9] = assay: Activity at 25 mg/kg given intravenously against mortality in a pulmonary thromboembolism model in mice (9 animals) at -3h; format: functional; conditions: route intravenous
How it was run: (§3)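 Male Swiss-Webster mice (22-26 g); test material given iv in 0.2 mL CMC before challenge (mostly at -3 h, one group at -1 h). At hour 0, collagen extract plus epinephrine hydrochloride given iv in 0.2 mL 0.9% saline via tail vein. The collagen amount was set per lot as the minimum giving 90-100% mortality in CMC-vehicle controls. Readout: % surviving at 24 h.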

Mus musculus [10] = assay: Activity at 10 mg/kg […] against mortality in a pulmonary thromboembolism model in mice (10 animals) at -3h following oral administration; format: functional; how it was run: as §2
Mus musculus [11] = assay: Activity at 10 mg/kg given intravenously against mortality in a pulmonary thromboembolism model in mice (10 animals) at -1h; format: functional; conditions: route intravenous; how it was run: as §3
Homo sapiens [12] = organism: Homo sapiens; assay: In vitro inhibition of ADP-induced aggregation of human platelet rich plasma in the presence of pig aortal microsomes; format: functional; conditions: Aorta; how it was run: as §1
Homo sapiens [13] = organism: Homo sapiens; assay: Relative potency to inhibit ADP-induced aggregation of human platelet rich plasma compared to that of dazoxiben, in vitro using pig aortal microsomes; format: functional; conditions: Aorta

SMILES | Relative potency [1] | IC50 (Homo sapiens [3]) [µM] | Relative potency (Homo sapiens [2]) | other results
CCOC(=O)/C(C)=C\c1ccc(Cc2cccnc2)n1CC |  | 14 | 0.14 | 
Cc1c(Cn2ccnc2)c2ccccc2n1CCC(=O)O [DAZMEGREL] |  | 1.9 | 1 | survival at 10 mg/kg (Mus musculus [4]): 20%; survival at 10 mg/kg (Mus musculus [5]): 20%; survival at 10 mg/kg (Mus musculus [6]): 0%; survival at 10 mg/kg (Mus musculus [7]): 10%; survival at 10 mg/kg (Mus musculus [8]): 11%
C/C(=C\c1cc(Cn2ccnc2)n(C)c1)C(=O)O | 1.3 |  |  | 
CCOC(=O)/C(C)=C\c1cc(Cc2cccnc2)n(C(C)(C)C)c1 |  | 3.2 | 0.59 | 
O=C(O)c1ccc(OCCn2ccnc2)cc1 [DAZOXIBEN] |  | 2.28 |  | survival at 10 mg/kg (Mus musculus [4]): 20%; survival at 25 mg/kg (Mus musculus [9]): 67%; survival at 10 mg/kg (Mus musculus [5]): 50%; survival at 10 mg/kg (Mus musculus [6]): 20%; survival at 10 mg/kg (Mus musculus [10]): 40%; survival at 10 mg/kg (Mus musculus [11]): 30%; survival at 10 mg/kg (Mus musculus [7]): 10%
C/C(=C/c1ccc(Cc2cccnc2)n1C(C)C)C(=O)O | 0.9 |  |  | 
CCOC(=O)/C(C)=C\c1ccc(Cn2ccnc2)n1C |  |  |  | IC50 (Homo sapiens [12]): 26 µM; Relative potency (Homo sapiens [13]): 0.08
COC(=O)[C@@H]1CC1c1ccc(Cn2ccnc2)n1C (some centres undefined) | 0.22 |  |  | 

Second part, led by results:

Relative potency [1] | IC50 (Homo sapiens [3]) [µM] | SMILES | Relative potency (Homo sapiens [2]) | other results
0.62 |  | Cn1cc(/C=C/C(=O)O)cc1Cn1ccnc1 |  | 
0.75 |  | Cn1c(/C=C/C(=O)O)ccc1Cn1ccnc1 |  | 
 | 20 | C/C(=C\c1ccc(Cn2ccnc2)[nH]1)C(=O)OCc1ccccc1 | 0.11 | 
 | 32 | CCOC(=O)/C(C)=C\c1ccc(Cc2cccnc2)n1C(C)C | 0.06 | 
 | 1.8 | CCOC(=O)/C=C/c1cc(Cn2ccnc2)n(C)c1 | 1.2 | 
 | 8.1 | CCOC(=O)/C(C)=C\c1ccc(Cn2ccnc2)[nH]1 | 0.31 | 
